Results reported in ChEMBL document CHEMBL4706553, “Discovery of potent small molecule PROTACs targeting mutant EGFR” (Eur J Med Chem, 2020).
Active and inactive are the calls of the source.

Key:
HepG2 = assay: Antiproliferative activity against human HepG2 cells expressing VEGFR2 assessed as cell growth inhibition measured after 72 hrs by MTT assay; assay type: functional, cell-based; settings: HepG2, 72 h
In short: (§1)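 Cells were seeded at 3000–8000/well and allowed 24 h, then exposed to serial compound concentrations for 72 h. MTT (5 mg/mL stock in PBS) was added for 4 h, supernatant removed and DMSO added. IC50, defined as 50% growth inhibition, was derived by nonlinear regression (log inhibitor vs response).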

NCI-H1975 = assay: Antiproliferative activity against human H1975 cells expressing EGFR L858R/T790M mutant assessed as cell growth inhibition measured after 72 hrs by MTT assay; assay type: functional, cell-based; settings: NCI-H1975, 72 h
In short: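 MTT assay on H1975 cells grown in RPMI-1640 with 10% heat-inactivated FBS and 1% penicillin-streptomycin at 37 °C and 5% CO₂. Cells were seeded at 3000–8000 per well and left 24 h, then exposed to a concentration series for 72 h. MTT (5 mg/mL stock in PBS) was added for 4 h, supernatant removed and formazan dissolved in DMSO. IC50 was fitted by nonlinear regression (log inhibitor vs response).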

[1] = system: Protein cereblon/Epidermal growth factor receptor (Homo sapiens), P00533+Q96SW2 [UNDEFINED MUTATION]; assay: Protac activity at CRBN/EGFR del19 mutant in human HCC827 cells assessed as induction of EGFR degradation at 33 nM measured after 24 hrs by Western blot analysis; assay type: cell-based
In short: (§2)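 HCC827 cells seeded at 0.5–1 × 10⁶ per well, grown 24 h, then treated at the stated concentrations for 24 h. EGFR^del19 level by Western blot with anti-EGFR antibody and β-actin loading control.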

A-431 = assay: Antiproliferative activity against human A431 cells expressing wild type EGFR assessed as cell growth inhibition measured after 72 hrs by MTT assay; assay type: functional, cell-based; settings: A-431, 72 h; in short: as §1
[2] = system: Protein cereblon/Epidermal growth factor receptor (Homo sapiens), P00533+Q96SW2 [UNDEFINED MUTATION]; assay: Protac activity at CRBN/EGFR del19 mutant in human HCC827 cells assessed as induction of EGFR degradation at 333 nM measured after 24 hrs by Western blot analysis; assay type: cell-based; in short: as §2
HCC827 = assay: Antiproliferative activity against human HCC827 cells expressing EGFR del19 mutant assessed as cell growth inhibition measured after 72 hrs by MTT assay; assay type: functional, cell-based; settings: HCC827, 72 h
In short: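 HCC827 cells were kept in RPMI-1640 with 10% heat-inactivated FBS, 1% sodium pyruvate, 1% glutamine and 1% penicillin-streptomycin at 37 °C and 5% CO₂, seeded at 3000–8000/well and rested 24 h. Compounds were applied as a concentration series for 72 h. MTT (5 mg/mL stock in PBS) was given for 4 h, then medium was removed and DMSO added. IC50 came from nonlinear regression (log inhibitor vs response).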

[3] = system: von Hippel-Lindau disease tumor suppressor/Epidermal growth factor receptor (Homo sapiens), P00533+P40337 [UNDEFINED MUTATION]; assay: Protac activity at VHL/EGFR del19 mutant in human HCC827 cells assessed as induction of EGFR degradation at 33 to 333 nM measured after 24 hrs by Western blot analysis; assay type: cell-based; settings: dose 33-333 nM; in short: as §2
[4] = system: Protein cereblon/Epidermal growth factor receptor (Homo sapiens), P00533+Q96SW2 [UNDEFINED MUTATION]; assay: Protac activity at CRBN/EGFR del19 mutant in human HCC827 cells assessed as maximal induction of EGFR degradation at 33 nM measured after 48 hrs by Western blot analysis; assay type: cell-based
In short: (§3)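 HCC827 cells seeded at 0.5–1 × 10⁶ per well, then treated at the stated concentrations for 48 h. EGFR by Western blot; n = 3. DC₅₀ (concentration giving 50% EGFR loss) by nonlinear regression, log(inhibitor) vs response.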

[5] = system: Protein cereblon/Epidermal growth factor receptor (Homo sapiens), P00533+Q96SW2 [UNDEFINED MUTATION]; assay: Protac activity at CRBN/EGFR del19 mutant in human HCC827 cells assessed as induction of EGFR degradation at 33 nM incubated for 24 hrs measured following compound wash-out for 24 to 48 hrs by Western blot analysis; assay type: cell-based
In short: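 HCC827 cells (RPMI-1640, 10% heat-inactivated FBS, 1% sodium pyruvate, 1% glutamine, 37 °C, 5% CO₂) treated at 33 nM for 24 h. Medium then replaced with compound-free medium, and protein harvested at the stated times. EGFR read by Western blot; n = 2.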

[6] = system: Protein cereblon/Epidermal growth factor receptor (Homo sapiens), P00533+Q96SW2 [UNDEFINED MUTATION]; assay: Protac activity at CRBN/EGFR del19 mutant in human HCC827 cells assessed as induction of EGFR degradation at 0.033 uM pretreated with ubiquitination inhibitor, MLN4924 for 2 hrs followed by incubation with compound for 24 hrs by Western blot analysis; assay type: cell-based
[7] = molecular target: T1, Protein cereblon/Epidermal growth factor receptor (Homo sapiens, UniProt P00533+Q96SW2); assay: Protac activity at CRBN/EGFR in human A431 cells assessed as induction of degradation of EGFR at 0.1 to 3.3 uM incubated for 48 hrs by Western blot analysis; assay type: cell-based; settings: A-431, dose 0.1-3.3 µM
[8] = system: Protein cereblon/Epidermal growth factor receptor (Homo sapiens), P00533+Q96SW2 [UNDEFINED MUTATION]; assay: Protac activity at CRBN/EGFR del19 mutant in human HCC827 cells assessed as induction of EGFR degradation at 0.033 uM pretreated with proteasome inhibitor, MG132 for 2 hrs followed by incubation with compound for 24 hrs by Western blot analysis; assay type: cell-based
[9] = molecular target: T1, Protein cereblon/Epidermal growth factor receptor; assay: Protac activity at CRBN/EGFR del19 mutant in human HCC827 cells assessed as induction of EGFR degradation measured after 48 hrs by Western blot analysis; assay type: cell-based; in short: as §3
[10] = system: Protein cereblon/Epidermal growth factor receptor (Homo sapiens), P00533+Q96SW2 [UNDEFINED MUTATION]; assay: Protac activity at CRBN/EGFR del19 mutant in human HCC827 cells assessed as induction of EGFR degradation at 33 nM by Western blot analysis; assay type: cell-based; settings: time 12-72 hrs, TDE = time-dependent effect
In short: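 Time course in HCC827 cells at 33 nM, with protein harvested at each stated time point. EGFR^del19 detected by Western blot.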

[11] = system: Protein cereblon/Epidermal growth factor receptor (Homo sapiens), P00533+Q96SW2 [UNDEFINED MUTATION]; assay: Protac activity at CRBN/EGFR del19 mutant in human HCC827 cells assessed as induction of EGFR degradation at 0.033 uM pretreated with CRBN ligand, lenalidomide for 2 hrs followed by incubation with compound for 24 hrs by Western blot analysis; assay type: cell-based
[12] = system: Protein cereblon/Epidermal growth factor receptor (Homo sapiens), P00533+Q96SW2 [UNDEFINED MUTATION]; assay: Protac activity at CRBN/EGFR del19 mutant in human HCC827 cells assessed as induction of EGFR degradation at 0.033 uM pretreated with autophagy inhibitor, chloroquine for 2 hrs followed by incubation with compound for 24 hrs by Western blot analysis; assay type: cell-based
[13] = system: Protein cereblon/Epidermal growth factor receptor (Homo sapiens), P00533+Q96SW2 [UNDEFINED MUTATION]; assay: Protac activity at CRBN/EGFR del19 mutant in human HCC827 cells assessed as induction of EGFR degradation at 0.033 uM pretreated with EGFR inhibitor, F for 2 hrs followed by incubation with compound for 24 hrs by Western blot analysis; assay type: cell-based
[14] = system: von Hippel-Lindau disease tumor suppressor/Epidermal growth factor receptor (Homo sapiens), P00533+P40337 [UNDEFINED MUTATION]; assay: Protac activity at VHL/EGFR del19 mutant in human HCC827 cells assessed as induction of EGFR degradation at 1 to 33 nM incubated for 24 hrs by Western blot analysis; assay type: cell-based; settings: dose 1-33 nM; in short: as §2
[15] = system: von Hippel-Lindau disease tumor suppressor/Epidermal growth factor receptor (Homo sapiens), P00533+P40337 [L858R,T790M]; assay: Protac activity at VHL/EGFR L858R/T790M mutant in human H1975 cells assessed as induction of degradation of EGFR at 0.33 to 1 uM incubated for 24 hrs by Western blot analysis; assay type: cell-based; settings: NCI-H1975, dose 0.33-1 µM
In short: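 H1975 cells, after 24 h seeding, treated at the stated concentrations for 24 h. EGFR by Western blot with β-actin loading control.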

SMILES | IC50 (HepG2) [nM] | IC50 (NCI-H1975) [nM] | Activity [1] | IC50 (A-431) [nM] | Activity [2] | IC50 (HCC827) [nM] | other results
CN(CCOCCOCCOCCOCCN1CCN(c2ccc(Nc3ncc4nc(Nc5ccccc5)n(C5CCCC5)c4n3)cc2)CC1)CC(=O)Nc1cccc2c1CN(C1CCC(=O)NC1=O)C2=O (centres undefined) | > 5000 | 3340 | Active | 2720 | inactive | 2.83 | –
O=C1CCC(N2Cc3c(NC(=O)CCCCCCCN4CCN(c5ccc(Nc6ncc7nc(Nc8ccccc8)n(C8CCCC8)c7n6)cc5)CC4)cccc3C2=O)C(=O)N1 (centres undefined) | > 5000 | 3780 | Active | 240 | inactive | 2.61 | –
Cc1ncsc1-c1ccc(CNC(=O)[C@@H]2C[C@@H](O)CN2C(=O)[C@@H](NCCOCCOCCN2CCN(c3ccc(Nc4ncc5nc(Nc6ccccc6)n(C6CCCC6)c5n4)cc3)CC2)C(C)(C)C)cc1 | > 5000 | 1100 | – | – | – | 53.5 | Activity [3]: inactive
CN(CCOCCOCCOCCN1CCN(c2ccc(Nc3ncc4nc(Nc5ccccc5)n(C5CCCC5)c4n3)cc2)CC1)CC(=O)Nc1cccc2c1CN(C1CCC(=O)NC1=O)C2=O (centres undefined) | > 5000 | 3180 | Active | 1860 | inactive | 2 | Emax [4]: 82%; Activity [5]: inactive; Activity [6]: inactive; Activity [7]: inactive; Activity [8]: Active; DC50 [9]: 1.91 nM; Activity [10]: Tde; Activity [11]: inactive; Activity [12]: inactive; Activity [13]: inactive
CN1CCN(c2ccc(Nc3ncc4nc(Nc5ccccc5)n(C5CCCC5)c4n3)cc2)CC1 | > 5000 | 430 | – | 163 | – | 0.82 | –
Cc1ncsc1-c1ccc(CNC(=O)[C@@H]2C[C@H](O)CN2C(=O)[C@@H](NC(=O)CCCCCCN2CCN(c3ccc(Nc4ncc5nc(Nc6ccccc6)n(C6CCCC6)c5n4)cc3)CC2)C(C)(C)C)cc1 | – | > 10000 | – | – | – | 15.8 | Activity [14]: inactive; Activity [15]: inactive
Cc1ncsc1-c1ccc(CNC(=O)[C@@H]2C[C@@H](O)CN2C(=O)[C@@H](NCCOCCOCCOCCN2CCN(c3ccc(Nc4ncc5nc(Nc6ccccc6)n(C6CCCC6)c5n4)cc3)CC2)C(C)(C)C)cc1 | > 5000 | 2100 | – | – | – | 54.4 | Activity [3]: inactive
